{"source": "PubChem BioAssay AID588749", "about": "(Vanderbilt Specialized Chemistry Center, 2011)", "target": "Muscarinic acetylcholine receptor M1 (Rattus norvegicus) (UniProt P08482)", "sequence (P08482 whole entry, looked up)": "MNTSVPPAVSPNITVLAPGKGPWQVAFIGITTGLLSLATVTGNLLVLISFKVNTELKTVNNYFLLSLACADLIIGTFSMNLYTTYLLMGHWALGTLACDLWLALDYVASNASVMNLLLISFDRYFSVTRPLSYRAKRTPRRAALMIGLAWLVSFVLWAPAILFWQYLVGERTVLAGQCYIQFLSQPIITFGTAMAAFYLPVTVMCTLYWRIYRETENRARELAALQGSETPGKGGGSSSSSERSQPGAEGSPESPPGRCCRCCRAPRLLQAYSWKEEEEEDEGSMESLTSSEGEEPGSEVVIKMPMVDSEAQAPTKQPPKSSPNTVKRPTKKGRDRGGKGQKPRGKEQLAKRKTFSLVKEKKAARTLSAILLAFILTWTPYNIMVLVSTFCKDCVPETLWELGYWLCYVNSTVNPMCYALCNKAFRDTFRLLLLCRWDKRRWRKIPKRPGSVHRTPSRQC", "assay": "potentiation of ACh at rat M1 – CHO cells, calcium fluorescence, counter-screen for M4 PAM project, dose response (AID 588749)", "settings": "Fluo-4 calcium fluorescence", "in_short": "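Material: rat M1 CHO cells. Also added: acetylcholine at EC20, followed by acetylcholine at EC80. Schedule: 144 s compound pre-incubation, 37 °C. Detection: Fluo-4 calcium flux fluorescence. Measure: % max ACh response and EC50.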", "note": "Activity calls are given as the source filed them.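 How the source made its calls: active means a clear dose-dependent calcium response in rat M1 cells, with a fitted half-maximal potency; inactive means the rest.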"}
{"smiles": "Cc1nc2sc(C(=O)NC3CC3)c(N)c2c(C)c1Cl", "values": [{"measurement": "EC50", "value": 943, "unit": "nM"}]}
{"smiles": "Cc1nc2sc(C(=O)NCc3ccncn3)c(N)c2c(C)c1Cl", "values": [{"measurement": "percent of ACh max response", "setting": "at 30 µM (top of the series)", "value": "inactive"}]}
{"smiles": "Cc1nc2sc(C(=O)NCc3cccnc3)c(N)c2c(C)c1Cl", "values": [{"measurement": "percent of ACh max response", "setting": "at 45.3 µM (top of the series)", "value": "inactive"}]}
{"smiles": "Cc1nc2sc(C(=O)NCc3ccc4c(c3)OCO4)c(N)c2c(C)c1Cl", "values": [{"measurement": "percent of ACh max response", "setting": "at 36.8 µM (top of the series)", "value": "inactive"}]}
{"smiles": "Cc1nc2sc(C(=O)NCc3nccs3)c(N)c2c(C)c1Cl", "values": [{"measurement": "percent of ACh max response", "setting": "at 30 µM (top of the series)", "value": "inactive"}]}
{"smiles": "Cc1nc2sc(C(=O)NCc3ccncc3)c(N)c2c(C)c1Cl", "values": [{"measurement": "percent of ACh max response", "setting": "at 45.3 µM (top of the series)", "value": "inactive"}]}
{"smiles": "Cc1nc2sc(C(=O)NCc3ccccc3)c(N)c2c(C)c1Cl", "values": [{"measurement": "percent of ACh max response", "setting": "at 37.4 µM (top of the series)", "value": "inactive"}]}
{"smiles": "Cc1nc2sc(C(=O)NCCc3ccncc3)c(N)c2c(C)c1Cl", "values": [{"measurement": "percent of ACh max response", "setting": "at 30 µM (top of the series)", "value": "inactive"}]}
{"smiles": "Cc1nc2sc(C(=O)NCc3cccc(F)c3F)c(N)c2c(C)c1Cl", "values": [{"measurement": "percent of ACh max response", "setting": "at 30 µM (top of the series)", "value": "inactive"}]}
